Here are results for 15 molecules from paper PMC5091660 (Journal of medicinal chemistry, 2016).

Entries after “also recorded” stand apart in the source; their conditions may differ. Some results are limits rather than exact numbers.

Broadly, the IC50 is the point on the concentration scale where inhibition reaches its midpoint. Broadly, the EC50 is the concentration that produces a half-maximal response. Low readings indicate an effect from little substance, high ones a need for much substance.

The target of data set [1] is T1, S1P1 (Homo sapiens, UniProt P21453). In words: competitive [^32P]S1P binding assay, S1P1. To be noted: for IC50: S1P1 IC50, competition with [^32P]S1P, cell membranes expressing recombinant human S1P1; for decrease in S1P1 binding affinity relative to 28c: head group change of 28c.
T1 sequence (P21453 whole entry): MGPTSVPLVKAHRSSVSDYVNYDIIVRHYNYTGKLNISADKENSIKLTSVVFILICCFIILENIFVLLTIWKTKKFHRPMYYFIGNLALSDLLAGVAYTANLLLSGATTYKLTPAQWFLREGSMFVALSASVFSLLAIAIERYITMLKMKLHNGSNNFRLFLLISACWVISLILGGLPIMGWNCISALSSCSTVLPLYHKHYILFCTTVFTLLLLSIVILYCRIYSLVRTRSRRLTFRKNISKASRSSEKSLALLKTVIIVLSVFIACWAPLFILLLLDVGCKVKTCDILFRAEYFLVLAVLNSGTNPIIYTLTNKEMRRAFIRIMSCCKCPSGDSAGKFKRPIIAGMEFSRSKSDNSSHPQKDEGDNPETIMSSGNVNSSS
Data set [2] has as its target T1, S1P1. As to the kind of experiment: in vitro functional assay. Format: cell-based. In outline:
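S1P1-TANGO-U2OS cells at 312,500 cells/mL in unsupplemented Freestyle Expression Medium were grown 48 h at 37 °C, 5% CO2. Test compound in DMSO was added (controls 0.5% DMSO final), then incubated 5 h at 37 °C. LiveBLAzer FRET substrate mix with 10 mM probenecid was added for 2 h at r.t. in the dark. Read-out: excitation 405 nm, emission 460 and 535 nm.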

Another data set deals with recombinant human S1P2 (Homo sapiens, UniProt O95136). In words: competitive [^32P]S1P binding assay, S1P2.
recombinant human S1P2, sequence (O95136 whole entry): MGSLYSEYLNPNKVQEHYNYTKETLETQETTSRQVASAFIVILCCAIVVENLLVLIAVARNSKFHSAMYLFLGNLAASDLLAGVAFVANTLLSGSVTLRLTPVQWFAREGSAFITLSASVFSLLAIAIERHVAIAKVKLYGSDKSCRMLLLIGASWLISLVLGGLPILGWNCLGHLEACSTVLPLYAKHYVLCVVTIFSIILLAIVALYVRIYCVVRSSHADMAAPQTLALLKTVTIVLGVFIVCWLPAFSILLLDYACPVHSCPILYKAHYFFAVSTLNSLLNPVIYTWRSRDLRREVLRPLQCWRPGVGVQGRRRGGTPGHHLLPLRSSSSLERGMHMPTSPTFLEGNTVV
The next data set deals with recombinant human S1P3 (Homo sapiens, UniProt Q99500). In words: competitive [^32P]S1P binding assay, S1P3.
recombinant human S1P3, sequence (Q99500 whole entry): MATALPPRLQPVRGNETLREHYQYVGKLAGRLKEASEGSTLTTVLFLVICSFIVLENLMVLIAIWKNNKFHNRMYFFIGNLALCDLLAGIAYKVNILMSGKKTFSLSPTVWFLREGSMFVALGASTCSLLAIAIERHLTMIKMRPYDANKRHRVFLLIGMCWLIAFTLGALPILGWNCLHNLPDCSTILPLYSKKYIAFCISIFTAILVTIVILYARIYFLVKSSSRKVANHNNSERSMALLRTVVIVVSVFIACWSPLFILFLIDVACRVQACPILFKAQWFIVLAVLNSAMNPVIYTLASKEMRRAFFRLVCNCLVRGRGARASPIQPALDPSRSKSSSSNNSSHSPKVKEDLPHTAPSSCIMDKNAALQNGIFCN
Data set [3] relates to liver of LPS-treated mice. In words: acute biodistribution in LPS-treated and sham mice. The class given is in vivo, C57BL/6 mice. To be noted: n = 4 per group. In outline:
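About 24 h after sham or LPS treatment, mice received the 18F-labelled test compound (~20 μCi, 0.74 MBq, in 10% ethanol/saline) by tail vein. A separate set received [99mTc]mebrofenin (~4 μCi, 148 KBq) under 2–3% isoflurane/oxygen. Mice were euthanized at 30 or 60 min (n = 4 per group per tracer). Tissues were weighed and gamma-counted against a dilution of the injectate.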

Data set [4] concerns liver of LPS-treated mice. In words: [^15O]water microPET study of liver blood flow in LPS-treated and sham mice. Format: in vivo, C57BL/6 mice. The note with it: 10 min scan after bolus injection via tail vein. Summed up:
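Adult male C57BL/6 mice (18–23 g) were pretreated ~24 h earlier with saline or LPS and kept under 2–3% isoflurane via nose cone on an Inveon PET/CT. After a transmission scan and CT, they received a bolus of [15O]water (30–55 MBq) by tail vein, followed by a 10 min dynamic scan, ~30 min before the 18F scan. Liver activity was expressed as SUV.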

In the case of `O=C(O)c1ccc(-c2ccc3oc(-c4ccc(-c5ccc(F)nc5)c(C(F)(F)F)c4)nc3c2)s1` [Compound 16, 5-(2-(4-(6-Fluoropyridin-3-yl)-3-(trifluoromethyl)phenyl)benzo-[d]oxazol-5-yl)thiophene-2-carboxylic Acid], the IC50 on S1P1 [1] is 334 ± 59 nM. Further, the EC50 at S1P1 [2] worked out at 2.99 nM.
`O=C(O)C1CCN(Cc2ccc(-c3noc(-c4ccc(OCCF)c(C(F)(F)F)c4)n3)cc2)CC1` [Compound 28d, 1-(4-(5-(4-(2-Fluoroethoxy)-3-(trifluoromethyl)phenyl)-1,2,4-oxadiazol-3-yl)benzyl)piperidine-4-carboxylic Acid]: the “decrease in S1P1 binding affinity relative to 28c” value on S1P1 [1] was 20 fold. Besides, the IC50 on recombinant human S1P2 and on recombinant human S1P3 was > 1000 nM in each case.
For `FCCOc1ccc(-c2nc(-c3ccc(CNCc4nnn[nH]4)cc3)no2)cc1C(F)(F)F` [Compound 28e, N-((1H-Tetrazol-5-yl)methyl)-1-(4-(5-(4-(2-fluoroethoxy)-3-(trifluoromethyl)phenyl)-1,2,4-oxadiazol-3-yl)phenyl)methanamine], the “decrease in S1P1 binding affinity relative to 28c” value at S1P1 [1] was “over 100 fold”.
`COc1cccc(-c2ccc(-c3nc4cc(N5CCC(C(=O)O)CC5)ccc4o3)cc2C(F)(F)F)c1` [Compound 18e, 1-(2-(3′-Methoxy-2-(trifluoromethyl)-[1,1′-biphenyl]-4-yl)benzo-[d]oxazol-5-yl)piperidine-4-carboxylic Acid]: at S1P1 [2], the EC50 worked out at 4.9 nM.
As for `O=C(O)C1CN(Cc2ccc(-c3noc(-c4ccc(OCCF)c(C(F)(F)F)c4)n3)cc2)C1` [Compound 28c, 1-(4-(5-(4-(2-Fluoroethoxy)-3-(trifluoromethyl)phenyl)-1,2,4-oxadiazol-3-yl)benzyl)azetidine-3-carboxylic Acid], the IC50 at recombinant human S1P2 and on recombinant human S1P3 was > 1000 nM in each case.
The molecule `O=C(O)C1CCN(c2ccc3oc(-c4ccc(-c5ccc(F)cc5)c(C(F)(F)F)c4)nc3c2)CC1` [Compound 18a, 1-(2-(4′-Fluoro-2-(trifluoromethyl)-[1,1′-biphenyl]-4-yl)benzo[d]-oxazol-5-yl)piperidine-4-carboxylic Acid] gave a half-maximal effective concentration (EC50) on S1P1 [2] of 0.76 nM.
As to `CCOc1ccc(-c2nc(-c3ccc(CN4CC(C(=O)O)C4)cc3)no2)cc1` [Compound 28a, 1-(4-(5-(4-Ethoxyphenyl)-1,2,4-oxadiazol-3-yl)benzyl)azetidine-3-carboxylic Acid], the IC50 at recombinant human S1P2 was > 1000 nM.
In the case of `O=C(O)C1CCN(c2ccc3oc(-c4ccc(-c5ccc(OCCF)cc5)c(C(F)(F)F)c4)nc3c2)CC1` [Compound 18c, 1-(2-(4′-(2-Fluoroethoxy)-2-(trifluoromethyl)-[1,1′-biphenyl]-4-yl)benzo[d]oxazol-5-yl)piperidine-4-carboxylic Acid], on S1P1 [2], the EC50 came out at 11.1 nM.
Regarding `COc1ccc(-c2nc(-c3ccc(CN4CC(C(=O)O)C4)cc3)no2)cc1C(F)(F)F` [Compound 28f, 1-(4-(5-(4-Methoxy-3-(trifluoromethyl)phenyl)-1,2,4-oxadiazol-3-yl)benzyl)azetidine-3-carboxylic Acid], the IC50 on S1P1 [1] is > 100 nM.
For the molecule `O=C(O)C1CCN(c2ccc3oc(-c4ccc(-c5ccccc5OCCF)c(C(F)(F)F)c4)nc3c2)CC1` [Compound 18b, 1-(2-(2′-(2-Fluoroethoxy)-2-(trifluoromethyl)-[1,1′-biphenyl]-4-yl)benzo[d]oxazol-5-yl)piperidine-4-carboxylic Acid], on S1P1 [2], the response was half-maximal at 3.04 nM (EC50).
`O=C(O)C1CN(Cc2ccc(-c3noc(-c4ccc(OCCF)cc4)n3)cc2)C1` [Compound 28b, 1-(4-(5-(4-(2-Fluoroethoxy)phenyl)-1,2,4-oxadiazol-3-yl)benzyl)-azetidine-3-carboxylic Acid]: the IC50 at recombinant human S1P2 and at recombinant human S1P3 was > 1000 nM throughout.
Consider “[^99mTc]-N-(3-bromo-2,4,6-trimethyacetanilide) iminodiacetic acid [[^99mTc]mebrofenin]”, for which the results for the “liver uptake in LPS-treated mice compared with sham mice” value in data set [3] (30 min postinjection) and in data set [3] (60 min postinjection) were “increased” and “absence of a significant difference; also recorded: no significant difference”, respectively.
As for `[15OH2]` [[^15O]water], the “liver uptake (TAC) in LPS-treated mice compared to sham mice” value in data set [4] is listed as “no difference; also recorded: no significant change”.
Consider `O=C(O)C1CCN(c2ccc3oc(-c4ccc(-c5ccc(C(F)(F)F)cc5)c(C(F)(F)F)c4)nc3c2)CC1` [Compound 18d, 1-(2-(2,4′-Bis(trifluoromethyl)-[1,1′-biphenyl]-4-yl)benzo[d]-oxazol-5-yl)piperidine-4-carboxylic Acid], for which, on S1P1 [1], the IC50 was 498 ± 335 nM. On S1P1 [2], this molecule registered an EC50 of 4.47 nM.
In the case of `O=C(O)C1CN(Cc2ccc3oc(-c4ccc(OCCF)c(C(F)(F)F)c4)nc3c2)C1` [Compound 15b, 1-((2-(4-(2-Fluoroethoxy)-3-(trifluoromethyl)phenyl)benzo[d]-oxazol-5-yl)methyl)azetidine-3-carboxylic Acid], the IC50 on S1P1 [1] was determined as 76.4 ± 21.6 nM.
